The text below walks through data of ChEMBL document CHEMBL1126273, “Design and synthesis of some substrate analogue inhibitors of phospholipase A2 and investigations by NMR and molecular modeling into the binding interactions in the enzyme-inhibitor complex” (J Med Chem, 1992).

The target in assay [1] is T1, Phospholipase A2, major isoenzyme (Sus scrofa, UniProt P00592). Briefly: In vitro inhibition of porcine pancreatic phospholipase A2 evaluated by Deoxycholate-phospholipid mixed micelle assay; not active at the highest concentration tested. In outline:
(§1)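 Porcine pancreatic PLA2 at 0.074 μg/mL, with 2 mM CaCl2, 2.4 mM sodium deoxycholate and 100 μM 1-stearoyl-2-arachidonoyl-L-phosphatidylcholine traced with 22 000 dpm 1-stearoyl-2-[14C]arachidonoyl-PC, in 50 mM Tris-HCl pH 8.2. Inhibitor was added in methanol at 1% of assay volume. After 8 min at 37 °C, released [14C]arachidonic acid was extracted and counted by scintillation, under hopping-kinetics conditions.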

Assay [2] has as its target T1, Phospholipase A2, major isoenzyme. Briefly: In vitro inhibition of porcine pancreatic phospholipase A2 evaluated by monomeric substrate assay; not active at the highest concentration tested. Put shortly:
(§2)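 The monomeric thioester substrate was used at 5.44 mM, below its CMC of 14 mM. The assay also held 0.2 mM DTNB, 0.25 mM CaCl2 and 0.5 μg/mL porcine pancreatic PLA2 in 10 mM sodium phosphate pH 7.5. Inhibitor or methanol made up 2.5% of the volume. Rates were followed over 16 h at about 22 °C. Inhibition was calculated against solvent controls after subtracting nonenzymic hydrolysis.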

Assay [3] shares this target. Put plainly: In vitro inhibition of porcine pancreatic phospholipase A2 evaluated by Deoxycholate-phospholipid mixed micelle assay. Put shortly:
as §1

For assay [4] the target is unchanged. Briefly: In vitro inhibition of porcine pancreatic phospholipase A2 evaluated by monomeric substrate assay. In outline: as §2
Assay [5] addresses Phospholipase A2, major isoenzyme (Sus scrofa) (UniProt P00592). Put plainly: In vitro inhibition of porcine pancreatic phospholipase A2 by Deoxycholate-phospholipid mixed micelle assay at 30 uM.

T1 sequence (P00592 whole entry): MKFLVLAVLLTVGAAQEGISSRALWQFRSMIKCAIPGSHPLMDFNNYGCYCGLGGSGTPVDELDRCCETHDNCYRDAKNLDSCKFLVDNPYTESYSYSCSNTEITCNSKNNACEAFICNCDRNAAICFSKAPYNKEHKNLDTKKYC
Phospholipase A2, major isoenzyme (Sus scrofa), sequence (P00592 23-146 limits assumed): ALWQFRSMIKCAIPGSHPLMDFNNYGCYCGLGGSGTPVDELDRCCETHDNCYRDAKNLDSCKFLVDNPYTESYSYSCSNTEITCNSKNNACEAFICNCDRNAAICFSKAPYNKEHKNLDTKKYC

One may read the IC50 as the concentration needed to halve the response being measured. A higher IC50 goes with weaker potency. On to `C[N+](C)(C)CCOP(=O)([O-])OCCNC(=O)c1ccc2ccccc2c1`, for which the IC50 result in assay [1] was “Not Active”.

On to `CCCCCCCCCCCC(=O)NCCOP(=O)([O-])OCC[N+](C)(C)C`, for which the IC50 result in assay [1] and in assay [2] was “Not Active” each time.

On to `CCCCCCCCCCCCCCCC(=O)N[C@@H](COP(=O)(O)OCCO)CC(C)C`, for which the IC50 in assay [3] is 2.6 µM; in assay [4], 0.03 µM.

In general, inhibition refers to the relative decrease from the control value, in per cent. High values mean a strong effect, low ones a weak effect. Turning to `CCCCCCCCCCCCCCCC(=O)N[C@@H](COP(=O)(O)O)Cc1ccccc1`, half-maximal inhibition in assay [4] (IC50) required 5 µM. The compound further registered an inhibition in assay [5] of 42%.

As to `CCCCCCCCCCCCCCCC(=O)N[C@H](C)COP(=O)([O-])OCC[N+](C)(C)C`, the results for the IC50 in assay [3] and in assay [4] were 189 µM and 1.4 µM, respectively.

`CCCCCCCCCCCCCCCC(=O)OCC(COP(=O)(O)OCCO)NC(=O)CCCCCCCCCCCCC` (stereo unspecified): the IC50 in assay [3] came out at 3.5 µM; in assay [4] it was 0.03 µM.

For the compound `C[N+](C)(C)CCOP(=O)([O-])OCCNC(=O)Cc1ccc2ccccc2c1`, the IC50 result in assay [1] was “Not Active”; in assay [4], greater than 1000 µM.

For `CCCCCC/C=C/CC(=O)N[C@H](COP(=O)([O-])OCC[N+](C)(C)C)CC(C)C`, in assay [2], the IC50 entry was “Not Active”.

For `CCCCCCCCCCCCCCCC(=O)N[C@H](COP(=O)([O-])OCC[N+](C)(C)C)CC(C)C`, the IC50 result in assay [1] was “Not Active”; in assay [4], 4.5 µM.

`CC(C)C[C@H](COP(=O)([O-])OCC[N+](C)(C)C)NC(=O)Cc1ccc2ccccc2c1`: the IC50 result in assay [1] is “Not Active”; in assay [4], 160 µM.

On to `CCCCCC/C=C/CC(=O)N[C@@H](COP(=O)([O-])OCC[N+](C)(C)C)CC(C)C`, for which inhibition in assay [4] was half-maximal at 6 µM (IC50).

With `CCCCCCCCCCCCCCCC(=O)NCCOP(=O)([O-])OCC[N+](C)(C)C`, the IC50 in assay [3] is 300 µM; in assay [4] it was 4 µM.

In the case of `CCCCCCCCCCCCCCCCCCOC[C@H](COP(=O)([O-])OCC[N+](C)(C)C)NC(=O)CCCCCCCCCCCCCCC`, the IC50 in assay [3] amounted to 15 µM.

Consider `CCCCCCCCCCCCCCCC(=O)N[C@@H](COP(=O)([O-])OCC[N+](C)(C)C)CC(C)C`, for which the IC50 in assay [3] is 30 µM; in assay [4], 0.23 µM.

In the case of `CCCCCCCCCCCCCCCC(=O)N[C@@H](COP(=O)(O)O)CC(C)C`, the IC50 in assay [4] came out at 10 µM. Also, the inhibition in assay [5] was found to be 22%.
